Assay results reported in ChEMBL document CHEMBL1121761, “Antihypertensive pyrrolo[1,2-c]quinazolines and pyrrolo[1,2-c]quinazolinones” (1981).

How the values were obtained:
Assay type in all cases: functional, Artery
Rattus norvegicus [1] = experiment: Change in systolic blood pressure after 50 mg/kg oral administration in spontaneous hypertensive rats after 4 hr
How it was run: (§1)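 Male spontaneously hypertensive rats, four per dose, received oral doses suspended in 30% PEG 200, 10% PEG 400, 10% EtOH and 50% pH 7.50 phosphate buffer at 0.5 mL/100 g. A first dose of 100 mg/kg was followed by a second dose of 50 mg/kg. Tail-cuff systolic pressure was read before dosing and 2, 4 and 24 h after each dose. Postdose readings were compared with predose readings by paired Student's t test.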

Rattus norvegicus [2] = experiment: Change in systolic blood pressure after 100 mg/kg oral administration in spontaneous hypertensive rats after 2 hr; how it was run: as §1
Rattus norvegicus [3] = experiment: Change in systolic blood pressure after 50 mg/kg oral administration in spontaneous hypertensive rats after 2 hr; how it was run: as §1
Rattus norvegicus [4] = experiment: Change in systolic blood pressure after 100 mg/kg oral administration in spontaneous hypertensive rats after 4 hr; how it was run: as §1
Rattus norvegicus [5] = experiment: Change in systolic blood pressure after 100 mg/kg oral administration in spontaneous hypertensive rats after 24 hr; how it was run: as §1
Rattus norvegicus [6] = experiment: Change in systolic blood pressure after 50 mg/kg oral administration in spontaneous hypertensive rats after 24 hr; how it was run: as §1
Rattus norvegicus [7] = experiment: Change in systolic blood pressure after 33 mg/kg oral administration in spontaneous hypertensive rats after 2 hr
How it was run: (§2)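 Reference agents were given orally to male SHR, four per dose, as a suspension in PEG 200/PEG 400/EtOH/pH 7.50 phosphate buffer vehicle at 0.5 mL/100 g. Systolic pressure was measured by tail cuff before dosing and at 2, 4 and 24 h after each dose. Predose and postdose levels were compared by paired Student's t test.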

Rattus norvegicus [8] = experiment: Change in systolic blood pressure after 33 mg/kg oral administration in spontaneous hypertensive rats after 4 hr; how it was run: as §2
Rattus norvegicus [9] = experiment: Change in systolic blood pressure after 33 mg/kg oral administration in spontaneous hypertensive rats after 24 hr; how it was run: as §2
Rattus norvegicus [10] = experiment: Change in systolic blood pressure after 25 mg/kg oral administration in spontaneous hypertensive rats after 2 hr; how it was run: as §2
Rattus norvegicus [11] = experiment: Change in systolic blood pressure after 12.5 mg/kg oral administration in spontaneous hypertensive rats after 2 hr; how it was run: as §2
Rattus norvegicus [12] = experiment: Change in systolic blood pressure after 25 mg/kg oral administration in spontaneous hypertensive rats after 4 hr; how it was run: as §2
Rattus norvegicus [13] = experiment: Change in systolic blood pressure after 12.5 mg/kg oral administration in spontaneous hypertensive rats after 4 hr; how it was run: as §2
Rattus norvegicus [14] = experiment: Change in systolic blood pressure after 12.5 mg/kg oral administration in spontaneous hypertensive rats after 24 hr; how it was run: as §2
Rattus norvegicus [15] = experiment: Change in systolic blood pressure after 25 mg/kg oral administration in spontaneous hypertensive rats after 24 hr; how it was run: as §2

| Structure (SMILES) | Delta blood pressure (Rattus norvegicus [1]) | Delta blood pressure (Rattus norvegicus [2]) | Delta blood pressure (Rattus norvegicus [3]) | Delta blood pressure (Rattus norvegicus [4]) | Delta blood pressure (Rattus norvegicus [5]) | Delta blood pressure (Rattus norvegicus [6]) | further results |
| --- | --- | --- | --- | --- | --- | --- | --- |
| CCOC(=O)c1cc2n(c1)CN(CCC#N)c1ccccc1-2 | 38 | 13.8 | 33 | 11.3 | 1.2 |  |  |
| CCOC(=O)c1cc2c3cc(Cl)ccc3ncn2c1 | 31.3 | 17.5 | 13.8 | 16.3 | 5 | 7.5 |  |
| CC#Cc1c(C)cc2c3ccccc3nc(O)n12.Cl | 30 |  |  | 27 | 20.5 | 42 |  |
| CC(C)NCC(O)COc1cccc2ccccc12 (configuration not stated) [PROPRANOLOL] |  | 18.7 |  | 45 | 32.5 |  | Delta blood pressure (Rattus norvegicus [7]): 27.5; Delta blood pressure (Rattus norvegicus [8]): 28.7; Delta blood pressure (Rattus norvegicus [9]): 51.2 |
| COc1cc2nc(N3CCN(C(=O)c4ccco4)CC3)nc(N)c2cc1OC [PRAZOSIN] |  |  |  |  |  |  | Delta blood pressure (Rattus norvegicus [10]): 56.2; Delta blood pressure (Rattus norvegicus [11]): 40; Delta blood pressure (Rattus norvegicus [12]): 76.2; Delta blood pressure (Rattus norvegicus [13]): 48.2; Delta blood pressure (Rattus norvegicus [14]): 13.7; Delta blood pressure (Rattus norvegicus [15]): 41.2 |
| Cc1cc2c3ccccc3nc(O)n2c1 |  |  | 46 | 39 | 11 | 35 |  |
| CCOC(=O)c1cc2c3ccccc3n(CCC#N)c(=O)n2c1 | 19 |  |  | 2 | 45 | 59 |  |
| CCOC(=O)c1cc2c3cc(C#N)ccc3ncn2c1 | 33 | 11.6 | 21.6 | 20 | 20 | 6.6 |  |
| COc1ccc2c(c1)nc(O)n1cc(C)cc21 | 31 | 6 | 28 | 9 | 15 | 12 |  |
| CCOC(=O)c1cc2n(c1)CN(C)c1ccccc1-2 | 26 | 29 |  |  | 31 | 6.5 |  |
| CCOC(=O)c1cc2n(c1)CN(C(=O)OCC)c1ccccc1-2 | 42.5 | 6.2 | 18.7 | 11.2 | 20 | 23.7 |  |
